The test system of experiment [1] is Mus musculus. Kind of experiment: Tested for change in body weight from onset to termination at dose of 5 mg/kg. It is filed as functional. The method, boiled down: (§1)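 Female CD-1 mice inoculated ip with 0.1 mL of 10^7 Sarcoma 180 ascites cells/mL. Drug in 0.9% NaCl with 5% ethanol and Tween 80, serially diluted in saline, given ip once daily for 6 days starting 24 h after implantation. Dose based on mean starting weight. Controls received saline. Weight change recorded from day 0 to day 7, as % change.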

Experiment [2] concerns Mus musculus. Kind of experiment: Tested for mean survival time treated animal not surviving 50 days as a percentage at dose of 10 mg/kg. In kind it is functional. The method, boiled down: (§2)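 Female CD-1 mice, Sarcoma 180 ascites, 0.1 mL of 10^7 cells/mL given ip. Drug in 0.9% NaCl, 5% ethanol, Tween 80, serially diluted with saline. Dosed ip at 0.5 mL daily for 6 days from 24 h post-implant; daily dose based on starting mean weight. T/C is the mean survival of treated mice dying before 50 days vs controls. Survivors are those alive ≥50 days out of those treated.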

Experiment [3] deals with Mus musculus. Put plainly: Tested for mean survival time treated animal not surviving 50 days as a percentage at dose of 20 mg/kg. It is filed as functional. The essentials: as §2
In experiment [4] the test system is Mus musculus. Kind of experiment: Tested for mean survival time treated animal not surviving 50 days as a percentage at dose of 5 mg/kg. In kind it is functional. The method, boiled down:
as §2

Experiment [5] relates to Mus musculus. Kind of experiment: Tested for change in body weight from onset to termination at dose of 10 mg/kg. It is filed as functional. The method, boiled down: as §1
Experiment [6] relates to Mus musculus. Put plainly: Tested for change in body weight from onset to termination at dose of 20 mg/kg. In kind it is functional. The method, boiled down: as §1
In experiment [7] the test system is Mus musculus. Put plainly: Tested for number of animal surviving at least 50 days out of 10 animal treated at dose of 10 mg/kg. In kind it is functional. The method, boiled down: as §2
Experiment [8] concerns Mus musculus. Kind of experiment: Tested for number of animal surviving at least 50 days out of 10 animal treated at dose of 20 mg/kg. In kind it is functional. The essentials:
as §2

For experiment [9], the system named is Mus musculus. Put plainly: Tested for number of animal surviving at least 50 days out of 10 animal treated at dose of 5 mg/kg. It is filed as functional. The method, boiled down: as §2
The nature of experiment [10]: Tested for inhibition of growth of sarcoma 180 cells in culture. Conditions: Mus musculus. In kind it is functional, cell-based. The method, boiled down:
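Sarcoma 180 cells in suspension in Fischer's medium with 10% horse serum and penicillin/streptomycin, seeded at 10^4 cells/mL. Drug added from 10× stocks in 10% Me2SO/PBS, final 1–100 μM. Control cultures contained 1% Me2SO. Triplicate Coulter counts at 24, 48 and 72 h. IC50 read from a plot of inhibition of cell-number increase at 72 h versus concentration.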

The subject of experiment [11] is Mus musculus. Kind of experiment: Tested for mean survival time treated animal not surviving 50 days as a percentage at dose of 1.25 mg/kg. In kind it is functional. The essentials:
as §2

In experiment [12] the test system is Mus musculus. Kind of experiment: Tested for mean survival time treated animal not surviving 50 days as a percentage at dose of 15 mg/kg. It is filed as functional. The method, boiled down: as §2
In experiment [13] the test system is Mus musculus. Put plainly: Tested for mean survival time treated animal not surviving 50 days as a percentage at dose of 2.5 mg/kg. It is filed as functional. The method, boiled down:
as §2

The test system of experiment [14] is Mus musculus. Put plainly: Tested for change in body weight from onset to termination at dose of 1.25 mg/kg. It is filed as functional. The method, boiled down:
as §1

Experiment [15] relates to Mus musculus. Kind of experiment: Tested for change in body weight from onset to termination at dose of 15 mg/kg. It is filed as functional. The method, boiled down: as §1
The subject of experiment [16] is Mus musculus. Put plainly: Tested for change in body weight from onset to termination at dose of 2.5 mg/kg. It is filed as functional. The method, boiled down: as §1
For experiment [17], the system named is Mus musculus. Put plainly: Tested for number of animal surviving at least 50 days out of 5 animal treated at dose of 1.25 mg/kg. It is filed as functional. The essentials:
as §2

Experiment [18] deals with Mus musculus. Kind of experiment: Tested for number of animal surviving at least 50 days out of 5 animal treated at dose of 15 mg/kg. It is filed as functional. The method, boiled down: as §2
Experiment [19] relates to Mus musculus. Put plainly: Tested for number of animal surviving at least 50 days out of 5 animal treated at dose of 2.5 mg/kg. It is filed as functional. The essentials: as §2

Turning to `COc1c(C)c(C)c(OC)c(C=O)c1C=O`, the Activity with Mus musculus [1] is 15%; in the experiment on Mus musculus [2] it was 96%; in the experiment with Mus musculus [3], 103%; with Mus musculus [4], 81%; with Mus musculus [5], 15%; with Mus musculus [6], 11%. The Survivors with Mus musculus [7], in the experiment with Mus musculus [8] and with Mus musculus [9] was 0 each time. The compound further had an IC50 in experiment [10] of 97 µM.
`COc1c(C)c(C)c(O)c(C=O)c1C=O` had an IC50 in [10] of 37 µM.
For `O=Cc1c(C=O)c(O)c2ccccc2c1O`, the Activity in the experiment with Mus musculus [1] turned out to be 14%; with Mus musculus [11], 81%; with Mus musculus [2], 90%; in the experiment on Mus musculus [12], 64%; in the experiment on Mus musculus [3], 76%; with Mus musculus [4], 93%. Moreover, the Activity in the experiment with Mus musculus [14] is recorded as 16%; with Mus musculus [5], 17%; with Mus musculus [15], 0%; in the experiment with Mus musculus [16] it was 14%; in the experiment on Mus musculus [6], 1%. Moreover, in the experiment on Mus musculus [13], the “Mean survival time, treated vs control (T/C)” value is 81%. The Survivors is recorded as 0 in the experiment on Mus musculus [7]; 0 in the experiment on Mus musculus [8]; 0 with Mus musculus [9]; 0 in the experiment with Mus musculus [17]; 1 in the experiment on Mus musculus [18]; 0 with Mus musculus [19]. For the same compound, the IC50 in experiment [10] was found to be 66 µM.
In experiment [10], `Cc1c(C)c(O)c(C)c(C)c1O` [DUROHYDROQUINONE] returned a 50% inhibitory concentration (IC50) of 12 µM.

The IC50 is the concentration that gives 50% inhibition.

The values above are taken from ChEMBL document CHEMBL1121449, “Synthesis and antineoplastic activity of hydroquinone dialdehydes” (J Med Chem, 1980).
